Assay results published in ChEMBL document CHEMBL1142288, “Synthesis and biological evaluation of pyrroloiminoquinone derivatives” (Bioorg Med Chem, 2008).
pIC50: −log10 of the molar value. Calls of active or inactive are those of the source. No cut-off for these calls is given here.

Columns and labels:
HeLa [1] = assay: Antiproliferative activity against human HeLa cells after 72 hrs by trypan blue test; format: functional, cell-based
How it was run: (§1)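 HeLa (Ham's F-12, 10% heat-inactivated FCS) or HL-60 (RPMI 1640, 15% heat-inactivated FCS), both with penicillin/streptomycin/amphotericin; 4 · 10⁴ cells/well seeded in duplicate, 72 h drug exposure. Viability by Trypan blue; IC50 = concentration giving 50% reduction in cell number versus untreated controls.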

HL-60 = assay: Antiproliferative activity against human HL60 cells after 72 hrs by trypan blue test; format: functional, cell-based; settings: HL-60, 72 h; how it was run: as §1
NCI-H460 = assay: Antiproliferative activity against human NCI-H460 cells after 72 hrs; settings: NCI-H460, 72 h
HeLa [2] = assay: Induction of apoptosis in human HeLa cells assessed as DNA fragmentation at 100 uM after 24 hrs; format: functional, cell-based
How it was run: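 HeLa cells (5 · 10⁵) incubated 24 h at 37 °C, medium replaced, test agent added; solvent-only controls. After 24 h, DNA extracted, dissolved in TE (10 mM Tris pH 8, 1 mM EDTA), run on 1% agarose, ethidium bromide-stained and imaged under UV; cisplatin as positive control.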

Homo sapiens [3] = species: Homo sapiens; assay: Inhibition of human recombinant topoisomerase 2 assessed as relaxation of supercoiled pBR322 plasmid DNA at 50 uM
Homo sapiens [4] = species: Homo sapiens; assay: Inhibition of human recombinant topoisomerase 2 assessed as relaxation of supercoiled pBR322 plasmid DNA at 10 to 50 uM

In the case of COc1cc2c3c(c1OC)N(C=O)C(OC)C3CCN2C=O (stereo not drawn), the pIC50 (HeLa [1]) was < 4.70, the pIC50 (HL-60) was < 4.70 and the pIC50 (NCI-H460) was 5.11.
In the case of Cn1cc2c3c1C(=O)C(NCCc1c[nH]c4ccccc14)=CC3=NCC2, the pIC50 (HeLa [1]) was 5.39, the Activity (HeLa [2]) was “Active” and the pIC50 (HL-60) was 5.11. The Activity (Homo sapiens [3]) was “Active” and the pIC50 (NCI-H460) was 5.67.
With COc1cccc2c1C(=O)c1c(O)c3c(c(O)c1C2=O)C[C@@](O)(C(=O)CO)C[C@@H]3O[C@H]1C[C@H](N)[C@H](O)[C@H](C)O1 [DOXORUBICIN] the pIC50 (NCI-H460) was 7.55.
For COc1cc2c3c(cn(C=O)c3c1OC)CCN2C=O, the pIC50 (NCI-H460) was < 4.22.
In the case of COc1cc(NS(C)(=O)=O)ccc1Nc1c2ccccc2nc2ccccc12 [AMSACRINE], the pIC50 (HeLa [1]) was 7.92 and the pIC50 (HL-60) was 8.29.
Cn1cc2c3c1C(=O)C(NCCc1c[nH]c4ccc(O)cc14)=CC3=NCC2 was tested, and the pIC50 (NCI-H460) was < 4.40.
For COc1ccc(CCNC2=CC3=NCCc4cn(C)c(c43)C2=O)cc1, the pIC50 (NCI-H460) was < 4.40.
For Cn1cc2c3c1C(=O)C1=C(C3=NCC2)C2(C=CC(=O)C=C2)CCN1, the pIC50 (HeLa [1]) was 5.26, the Activity (HeLa [2]) was “Active” and the pIC50 (HL-60) was 5.51. It also gave a pIC50 (NCI-H460) of 5.21.
COc1cc2c3c(cn(C)c3c1OC)CCN2C=O was tested, and the pIC50 (NCI-H460) was < 4.22.
Cn1cc2c3c1C(=O)C(NCc1ccccc1)=CC3=NCC2 was tested, and the pIC50 (NCI-H460) was < 4.40.
Compound C[C@H](NC1=CC2=NCCc3cn(C)c(c32)C1=O)c1ccccc1 has a pIC50 (NCI-H460) of 4.64.
With COC1=CC2=NCCc3cn(C)c(c32)C1=O the pIC50 (HeLa [1]) was < 4.70, the pIC50 (HL-60) was < 4.70 and the pIC50 (NCI-H460) was 5.05.
With COc1cc2c3c(c[nH]c3c1OC)CCN2C=O the pIC50 (NCI-H460) was < 4.22.
Cn1cc2c3c1C(=O)C(NCCc1ccc(O)cc1)=CC3=NCC2 [MAKALUVAMINE K] was tested, and the pIC50 (HeLa [1]) was 5.31, the Activity (HeLa [2]) was “Active” and the pIC50 (HL-60) was 5.16. The pIC50 (NCI-H460) was 4.97.
COc1cc2c3c(cn(C)c3c1OC)CCN2 was tested, and the pIC50 (NCI-H460) was < 4.22.
In the case of Cn1cc2c3c1C(=O)C1=C(NCCS1)C3=NCC2, the Activity (Homo sapiens [4]) was “Active”, the pIC50 (HeLa [1]) was 5.72 and the pIC50 (HL-60) was 5.57. For the same compound, the pIC50 (NCI-H460) was 6.02.
In the case of Cn1cc2c3c1C(=O)C(NCCc1c[nH]c4ccc(F)cc14)=CC3=NCC2, the pIC50 (HeLa [1]) was < 4.70, the pIC50 (HL-60) was < 4.70 and the pIC50 (NCI-H460) was 5.26.
COc1ccc2[nH]cc(CCNC3=CC4=NCCc5cn(C)c(c54)C3=O)c2c1 gave a pIC50 (NCI-H460) of 5.06.
